The source made the active and inactive calls. The rule behind the calls is not given here.
Tests used:
[1] = target: T1, Sphingosine 1-phosphate receptor 3 (Homo sapiens, UniProt Q99500); assay: Agonist activity at human S1P3 receptor expressed in CHO-K1 cells assessed as increase in S1P-stimulated calcium influx preincubated for 5 mins followed by S1P stimulation measured every 3 secs by fluorescence method; type: cell-based
[2] = target: T2, Sphingosine 1-phosphate receptor 2 (Homo sapiens, UniProt O95136); assay: Agonist activity at human S1P2 receptor expressed in CHO-K1 cells assessed as increase in S1P-stimulated calcium influx preincubated for 5 mins followed by S1P stimulation measured every 3 secs by fluorescence method; type: functional, cell-based
[3] = target: T3, Sphingosine 1-phosphate receptor 1 (Homo sapiens, UniProt P21453); assay: Agonist activity at human S1P1 receptor expressed in CHO-K1 cells assessed as inhibition of forskolin-stimulated cAMP accumulation after 30 mins by ELISA; type: functional, cell-based
[4] = target: T4, Sphingosine 1-phosphate receptor 5 (Homo sapiens, UniProt Q9H228); assay: Agonist activity at human S1P5 receptor expressed in CHO-K1 cells assessed as inhibition of forskolin-stimulated cAMP accumulation after 30 mins by ELISA; type: functional, cell-based
Mus musculus [5] = assay: Decrease in peripheral lymphocyte levels in po dosed BALB/c mouse at 4 hrs by automated hematology analyzer; type: functional
Summary of the method: (§1)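 Compound given orally to 6-week-old male BALB/c mice. At 4 or 24 h, blood was taken from the abdominal aorta under ether anaesthesia and lymphocytes counted on an automated haematology analyser. Counts expressed as % of the vehicle-group mean; ED50 is the dose lowering counts to 50%. One experiment, five mice.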

Mus musculus [6] = assay: Decrease in peripheral lymphocyte levels in po dosed BALB/c mouse at 24 hrs by automated hematology analyzer; type: functional; summary of the method: as §1
[7] = Total clearance in Crl:CD(SD) rat at 0.1 mg/kg, iv by LC-MS/MS analysis; type: ADME, organism-based; conditions: in vivo
Summary of the method: (§2)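 Single intravenous or oral dose of 0.1 mg/kg to male Crl:CD(SD) rats and to monkeys. Values are means of three animals with SD.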

[8] = AUC (infinity) in Crl:CD(SD) rat at 0.1 mg/kg, iv by LC-MS/MS analysis; type: ADME, organism-based; parameters: dose 0.1 mg/kg, time infinity, route intravenous; conditions: in vivo; summary of the method: as §2
[9] = AUC (infinity) in Crl:CD(SD) rat at 0.1 mg/kg, po by LC-MS/MS analysis; type: ADME, organism-based; parameters: dose 0.1 mg/kg, time infinity, route oral; conditions: in vivo; summary of the method: as §2
[10] = AUC (infinity) in cynomolgus monkey at 0.1 mg/kg, po by LC-MS/MS analysis; type: ADME, organism-based, Macaca fascicularis; parameters: dose 0.1 mg/kg, route oral, time infinity; conditions: in vivo; summary of the method: as §2
[11] = Total clearance in cynomolgus monkey at 0.1 mg/kg, iv by LC-MS/MS analysis; type: ADME, organism-based, Macaca fascicularis; conditions: in vivo; summary of the method: as §2
[12] = Half life in Crl:CD(SD) rat at 0.1 mg/kg, iv by LC-MS/MS analysis; type: ADME, organism-based; conditions: in vivo; summary of the method: as §2
[13] = Half life in Crl:CD(SD) rat at 0.1 mg/kg, po by LC-MS/MS analysis; type: ADME, organism-based; conditions: in vivo; summary of the method: as §2
[14] = Half life in cynomolgus monkey at 0.1 mg/kg, iv by LC-MS/MS analysis; type: ADME, organism-based, Macaca fascicularis; conditions: in vivo; summary of the method: as §2
[15] = Half life in cynomolgus monkey at 0.1 mg/kg, po by LC-MS/MS analysis; type: ADME, organism-based, Macaca fascicularis; conditions: in vivo; summary of the method: as §2
[16] = Volume of distribution at steady state in Crl:CD(SD) rat at 0.1 mg/kg, iv by LC-MS/MS analysis; type: ADME, organism-based; conditions: in vivo, read-out: Vdss; summary of the method: as §2
[17] = Volume of distribution at steady state in cynomolgus monkey at 0.1 mg/kg, iv by LC-MS/MS analysis; type: ADME, organism-based, Macaca fascicularis; conditions: in vivo, read-out: Vdss; summary of the method: as §2
[18] = Oral bioavailability in Crl:CD(SD) rat at 0.1 mg/kg by LC-MS/MS analysis; type: ADME, organism-based; conditions: in vivo; summary of the method: as §2
Rattus norvegicus = assay: Antiarthritic activity in bovine type 2 collagen-induced Lewis rat arthritis model at 0.1 mg/kg, po qd administered up to 27 days; type: functional, organism-based
Summary of the method: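 Female Lewis rats were immunised with bovine type II collagen in incomplete Freund's adjuvant on days 0 and 7. Compound (0.03 or 0.1 mg/kg) or 0.5% methylcellulose was given orally once daily, days 0–27. Paw oedema/erythema was scored. Groups: n = 9–10 treated/control, normal n = 5. Mean ± SE, Steel test.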

Cynomolgus monkey [19] = assay: Toxicity in unrestrained conscious cynomolgus monkey assessed as decrease in heart rate at 100 mg/kg, po administered as single dose measured at 4 hrs relative to control; type: organism-based, Macaca fascicularis; parameters: scale not given: the % may be the effect or the level left; conditions: in vivo
Summary of the method: (§3)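 Single oral dose of 1, 10 or 100 mg/kg to unrestrained conscious monkeys. Heart rate was followed from 4 to 24 h after dosing and its decrease expressed against the pretreatment value. Plasma concentration was sampled at 4 and 24 h.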

[20] = Plasma concentration in unrestrained conscious cynomolgus monkey at 1 mg/kg, po measured at 4 hrs; type: ADME, organism-based, Macaca fascicularis; summary of the method: as §3
[21] = Plasma concentration in unrestrained conscious cynomolgus monkey at 100 mg/kg, po measured at 4 hrs; type: ADME, organism-based, Macaca fascicularis; summary of the method: as §3
Cynomolgus monkey [22] = assay: Decrease in peripheral lymphocyte levels in unrestrained conscious cynomolgus monkey at 0.01 to 0.03 mg/kg, po administered as single dose measured after 4 to 24 hrs by automated hematology analyzer; type: functional, organism-based; conditions: Macaca fascicularis
Summary of the method: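 Single oral doses of 0.01 and 0.03 mg/kg to monkeys. Peripheral lymphocyte counts were followed from 4 to 24 h after administration.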

[23] = target: Sphingosine 1-phosphate receptor 1 (Rattus norvegicus, UniProt P48303); assay: Displacement of [33P]-S1P from rat S1P1 receptor after 60 mins by scintillation counting method
[24] = Cmax in bovine type 2 collagen-induced Lewis rat arthritis model at 0.03 mg/kg, po qd administered up to 27 days; type: ADME, organism-based; parameters: dose 0.03 mg/kg, route oral; conditions: in vivo
[25] = Cmax in bovine type 2 collagen-induced Lewis rat arthritis model at 0.1 mg/kg, po qd administered up to 27 days; type: ADME, organism-based; parameters: dose 0.1 mg/kg, route oral; conditions: in vivo
[26] = target: T2, Sphingosine 1-phosphate receptor 2; assay: Displacement of [33P]-S1P from human S1P2 receptor expressed in CHO-K1 cells after 60 mins by scintillation counting method; type: cell-based
[27] = target: T1, Sphingosine 1-phosphate receptor 3; assay: Displacement of [33P]-S1P from human S1P3 receptor expressed in CHO-K1 cells after 60 mins by scintillation counting method; type: cell-based
[28] = target: T5, Sphingosine 1-phosphate receptor 4 (Homo sapiens, UniProt O95977); assay: Displacement of [33P]-S1P from human S1P4 receptor expressed in CHO-K1 cells after 60 mins by scintillation counting method; type: cell-based
T5 sequence (O95977 whole entry): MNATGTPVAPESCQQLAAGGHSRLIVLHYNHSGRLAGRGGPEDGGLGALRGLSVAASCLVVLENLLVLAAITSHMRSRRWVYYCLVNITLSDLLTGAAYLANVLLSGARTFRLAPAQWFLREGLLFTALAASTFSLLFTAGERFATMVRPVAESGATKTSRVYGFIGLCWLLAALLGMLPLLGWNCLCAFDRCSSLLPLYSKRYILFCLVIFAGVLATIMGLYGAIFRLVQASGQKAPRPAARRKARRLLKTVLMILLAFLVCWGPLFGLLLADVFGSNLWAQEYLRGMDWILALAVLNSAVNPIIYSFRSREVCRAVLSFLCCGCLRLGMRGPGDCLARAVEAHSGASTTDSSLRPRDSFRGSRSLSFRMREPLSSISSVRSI

[29] = target: T4, Sphingosine 1-phosphate receptor 5; assay: Displacement of [33P]-S1P from human S1P5 receptor expressed in CHO-K1 cells after 60 mins by scintillation counting method; type: cell-based
[30] = target: T3, Sphingosine 1-phosphate receptor 1; assay: Downregulation of human S1P1 receptor expressed in CHO-K1 cell membranes assessed as concentration required to induce downregulation of receptor by 90% by flow cytometric method; type: cell-based

T2 sequence (O95136 whole entry): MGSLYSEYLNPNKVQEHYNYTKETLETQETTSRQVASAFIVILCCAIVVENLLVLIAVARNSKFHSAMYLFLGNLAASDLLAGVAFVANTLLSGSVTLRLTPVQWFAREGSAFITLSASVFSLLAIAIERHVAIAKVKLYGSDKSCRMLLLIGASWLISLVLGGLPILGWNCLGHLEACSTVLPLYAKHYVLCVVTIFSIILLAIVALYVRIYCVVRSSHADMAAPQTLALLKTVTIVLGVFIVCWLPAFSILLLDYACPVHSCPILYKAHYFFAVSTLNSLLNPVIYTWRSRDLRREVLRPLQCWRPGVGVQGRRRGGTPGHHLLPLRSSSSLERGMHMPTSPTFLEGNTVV
T1 sequence (Q99500 whole entry): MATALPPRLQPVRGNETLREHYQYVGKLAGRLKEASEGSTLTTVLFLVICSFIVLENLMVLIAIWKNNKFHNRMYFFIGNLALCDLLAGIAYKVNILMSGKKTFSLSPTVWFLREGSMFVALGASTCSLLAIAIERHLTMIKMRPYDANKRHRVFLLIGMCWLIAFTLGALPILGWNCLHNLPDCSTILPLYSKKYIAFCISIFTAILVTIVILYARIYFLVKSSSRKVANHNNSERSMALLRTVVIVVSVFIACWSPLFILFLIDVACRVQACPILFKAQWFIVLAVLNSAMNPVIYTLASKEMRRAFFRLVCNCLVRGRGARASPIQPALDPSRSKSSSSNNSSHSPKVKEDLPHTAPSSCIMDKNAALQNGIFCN
T3 sequence (P21453 whole entry): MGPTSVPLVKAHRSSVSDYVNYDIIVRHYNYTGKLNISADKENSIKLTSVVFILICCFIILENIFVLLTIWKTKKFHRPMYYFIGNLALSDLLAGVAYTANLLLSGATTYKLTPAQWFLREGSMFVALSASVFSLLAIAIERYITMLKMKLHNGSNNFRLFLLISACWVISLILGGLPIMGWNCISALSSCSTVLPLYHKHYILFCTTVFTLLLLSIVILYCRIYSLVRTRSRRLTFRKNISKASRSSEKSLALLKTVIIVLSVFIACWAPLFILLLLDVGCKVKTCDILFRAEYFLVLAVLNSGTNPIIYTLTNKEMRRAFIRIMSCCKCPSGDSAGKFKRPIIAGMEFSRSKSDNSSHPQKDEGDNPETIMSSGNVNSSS
T4 sequence (Q9H228 whole entry): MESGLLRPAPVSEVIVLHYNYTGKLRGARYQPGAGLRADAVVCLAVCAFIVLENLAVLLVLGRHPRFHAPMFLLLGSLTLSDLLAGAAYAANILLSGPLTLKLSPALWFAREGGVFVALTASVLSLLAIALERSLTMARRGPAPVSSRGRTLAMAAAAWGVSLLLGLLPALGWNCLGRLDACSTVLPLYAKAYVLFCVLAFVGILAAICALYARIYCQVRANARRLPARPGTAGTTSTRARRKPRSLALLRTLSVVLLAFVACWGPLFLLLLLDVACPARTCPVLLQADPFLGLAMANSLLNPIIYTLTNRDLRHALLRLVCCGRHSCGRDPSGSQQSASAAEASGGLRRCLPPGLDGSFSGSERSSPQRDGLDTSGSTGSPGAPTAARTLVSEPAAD
Sphingosine 1-phosphate receptor 1 (Rattus norvegicus, UniProt P48303), sequence (P48303 whole entry): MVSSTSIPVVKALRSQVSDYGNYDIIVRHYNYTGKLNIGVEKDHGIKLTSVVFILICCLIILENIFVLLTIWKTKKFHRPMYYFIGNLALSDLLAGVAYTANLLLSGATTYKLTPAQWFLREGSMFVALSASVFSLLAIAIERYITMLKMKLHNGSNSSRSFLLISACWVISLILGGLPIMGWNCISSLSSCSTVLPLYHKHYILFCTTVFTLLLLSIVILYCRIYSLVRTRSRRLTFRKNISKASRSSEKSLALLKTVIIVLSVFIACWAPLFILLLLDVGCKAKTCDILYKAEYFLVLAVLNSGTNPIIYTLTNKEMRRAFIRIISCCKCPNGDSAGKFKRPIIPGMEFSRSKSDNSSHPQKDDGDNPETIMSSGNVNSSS

With CCCc1ccc(COc2ccc3c(c2)CCC(CN2CC(C(=O)O)C2)=C3C)c(OC)c1 the EC50 [1] was greater than 30000 nM, the EC50 [2] was greater than 30000 nM and the EC50 [3] was 0.027 nM. The EC50 [4] was 0.33 nM, the ED50 (Mus musculus [5]) was 0.018 mg/kg and the ED50 (Mus musculus [6]) was 0.029 mg/kg. The clearance [7] was 5.63 mL/min/kg, the AUC(0-inf) [8] was 302 ng·h/mL and the AUC(0-inf) [9] was 229 ng·h/mL. For the same compound, the AUC(0-inf) [10] was 1090 ng·h/mL, the clearance [11] was 1.06 mL/min/kg and the half-life [12] was 16 h. It also gave a half-life [13] of 17 h, a half-life [14] of 30 h and a half-life [15] of 29 h. The Vd [16] was 7.15 L/kg, the Vd [17] was 2.66 L/kg and the bioavailability [18] was 75.9%. For the same compound, the Activity (Rattus norvegicus) was “Active”, the Activity (Cynomolgus monkey [19]) was 19% and the concentration at 4 h [20] was 320 ng/mL. The concentration at 4 h [21] was 13500 ng/mL, the Activity (Cynomolgus monkey [22]) was “Active” and the Ki [23] was 0.772 nM. For the same compound, the Cmax [24] was 5.76 nM, the Cmax [25] was 21.5 nM and the Ki [26] was greater than 5450 nM. It also gave a Ki [27] greater than 5630 nM, a Ki [28] of 28.8 nM and a Ki [29] of 0.574 nM. The Activity [30] was 25 nM.
